# Data taken from ChEMBL document CHEMBL3779800 (ACS Med Chem Lett, 2016).
# pKi: −log10 of the molar value.
# Tests used:
# [1] = biological target: T1, Amine oxidase [flavin-containing] A (Homo sapiens, UniProt P21397); test: Competitive inhibition of recombinant human MAO-A using p-tyramine as substrate preincubated for 15 mins followed by substrate addition by Lineweaver-Burk plot analysis
# T1 sequence (P21397 whole entry): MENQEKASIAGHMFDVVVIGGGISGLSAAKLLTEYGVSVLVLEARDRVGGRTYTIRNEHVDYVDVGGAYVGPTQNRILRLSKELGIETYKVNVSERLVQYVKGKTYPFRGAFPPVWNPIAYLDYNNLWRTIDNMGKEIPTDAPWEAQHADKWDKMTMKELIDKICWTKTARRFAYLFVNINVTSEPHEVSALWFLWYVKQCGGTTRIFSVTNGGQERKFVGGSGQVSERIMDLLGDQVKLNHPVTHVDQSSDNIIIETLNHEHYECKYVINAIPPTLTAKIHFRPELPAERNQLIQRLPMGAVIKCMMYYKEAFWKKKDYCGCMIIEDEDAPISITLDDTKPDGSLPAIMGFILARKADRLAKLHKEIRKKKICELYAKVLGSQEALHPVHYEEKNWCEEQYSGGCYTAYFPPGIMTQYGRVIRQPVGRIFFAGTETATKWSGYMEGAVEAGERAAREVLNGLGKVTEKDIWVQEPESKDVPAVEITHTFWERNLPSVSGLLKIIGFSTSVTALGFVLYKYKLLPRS
# [2] = biological target: T1, Amine oxidase [flavin-containing] A; test: Inhibition of recombinant human MAO-A using p-tyramine as substrate assessed as H2O2 production preincubated for 15 mins followed by substrate addition measured for 15 mins by amplex red assay
# Method in brief: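 H2O2 formed from p-tyramine, a substrate shared by hMAO-A and hMAO-B, was measured with an Amplex Red MAO kit. Compounds were checked for direct reaction with the Amplex Red reagent. They were also checked for resorufin quenching by combining the highest compound concentration with various resorufin concentrations. Protein was determined by Bradford with BSA standard. Values are mean ± SEM of three independent experiments.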
# [3] = biological target: T2, Amine oxidase [flavin-containing] B (Homo sapiens, UniProt P27338); test: Inhibition of recombinant human MAO-B using p-tyramine as substrate assessed as H2O2 production preincubated for 15 mins followed by substrate addition measured for 15 mins by amplex red assay
# T2 sequence (P27338 whole entry): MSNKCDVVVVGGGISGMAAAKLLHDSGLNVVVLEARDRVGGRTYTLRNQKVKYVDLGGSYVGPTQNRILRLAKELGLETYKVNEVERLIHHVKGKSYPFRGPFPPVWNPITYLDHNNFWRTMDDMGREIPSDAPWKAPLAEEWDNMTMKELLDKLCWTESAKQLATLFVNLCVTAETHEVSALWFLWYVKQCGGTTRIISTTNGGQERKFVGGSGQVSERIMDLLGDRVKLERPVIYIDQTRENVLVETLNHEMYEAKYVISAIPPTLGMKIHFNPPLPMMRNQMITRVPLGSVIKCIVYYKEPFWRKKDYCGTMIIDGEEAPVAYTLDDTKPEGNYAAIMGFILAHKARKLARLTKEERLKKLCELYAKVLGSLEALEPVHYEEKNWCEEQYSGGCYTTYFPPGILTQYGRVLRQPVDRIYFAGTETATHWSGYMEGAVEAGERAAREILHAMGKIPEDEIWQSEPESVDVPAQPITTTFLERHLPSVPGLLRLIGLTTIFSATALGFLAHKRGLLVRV
# [4] = biological target: T1, Amine oxidase [flavin-containing] A; test: Reversible inhibition of recombinant human MAO-A using p-tyramine as substrate incubated for 1 hr by centrifugation ultra filtration method
# [5] = organism: Homo sapiens; test: Selectivity index, ratio of Ki for recombinant human MAO-A to Ki for recombinant human MAO-B
# Method in brief: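 SI is Ki(MAO-A)/Ki(MAO-B). Each Ki comes from the Amplex Red H2O2 assay with p-tyramine substrate and is the mean ± SEM of three independent experiments. Racemates were tested. A lower SI indicates MAO-A preference and a higher SI indicates MAO-B preference.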
# [6] = biological target: T1, Amine oxidase [flavin-containing] A; test: Irreversible inhibition of recombinant human MAO-A using p-tyramine as substrate incubated for 1 hr by centrifugation ultra filtration method
# Method in brief: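 Reversibility of hMAO-A inhibition assessed by a centrifugation-ultrafiltration method. Enzyme activity was read as H2O2 production from p-tyramine using Amplex Red fluorescence. Compounds were checked for direct reaction with Amplex Red and for resorufin quenching, tested at their maximum concentration against various resorufin concentrations. Racemic compounds were used.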
# [7] = biological target: T1, Amine oxidase [flavin-containing] A; test: Suicide inhibition of recombinant human MAO-A using p-tyramine as substrate preincubated for 15 mins followed by substrate addition by Lineweaver-Burk plot analysis
Compound,inhibition (INH) [1],pKi [2],pKi [3],inhibition (INH) [4],Ratio Ki [5],inhibition (INH) [6],inhibition (INH) [7]
CCOC(=O)N1N=C(c2ccc(O)c(OC)c2)CC1c1ccccc1 (racemic),Active,6.36,3.70,Active,0.002,,
COc1cc(C2=NN(C(=N)N)C(c3ccccc3)C2)ccc1O (racemic),Active,5.02,3.70,Active,0.047,,
COc1cc(C2=NN(S(=O)(=O)c3ccc(C)cc3)C(c3ccccc3)C2)ccc1O (racemic),Active,7.22,2.23,Active,1.02e-05,,
COc1cc(C2=NNC(c3ccccc3)C2)ccc1O (racemic),Active,5.30,6.46,Active,14.3,,
COc1cc(C2=NN(C(C)=O)C(c3ccccc3)C2)ccc1O (racemic),Active,5.41,,Active,,,
COc1cc(C2=NN(C(=O)Oc3ccccc3)C(c3ccccc3)C2)ccc1O (racemic),Active,6.54,5.40,Active,0.073,,
COc1cc(C2=NN(C(=S)Nc3ccccc3)C(c3ccccc3)C2)ccc1O (racemic),Active,6.26,4.80,Active,0.035,,
COc1cc(C2=NN(c3ccccc3)C(c3ccccc3)C2)ccc1O (racemic),Active,5.67,,Active,,,
COc1cc(C2=NN(C(=O)c3ccccc3)C(c3ccccc3)C2)ccc1O (racemic),Active,5.37,4.39,Active,0.104,,
COc1cc(C2=NN(C(N)=S)C(c3ccccc3)C2)ccc1O (racemic),Active,5.59,5.56,Active,0.928,,
COc1cc(/C=C/C(=O)CC(=O)/C=C/c2ccc(O)c(OC)c2)ccc1O [CURCUMIN],Active,,,Active,,,
O=C(NCCN1CCOCC1)c1ccc(Cl)cc1 [MOCLOBEMIDE],Active,,,Active,,,
C#CCN(C)[C@H](C)Cc1ccccc1 [SELEGILINE],,,,,,Active,Active
